Most compounds without a hit are left out; they make up all but 1.8% or so of the library.
NPY-Y1 antag = NPY-Y1 (human) receptor antagonism. HEK293-CNG Y1 cells, membrane potential fluorescence; NPY at EC95, then isoproterenol. inhibition, % at 3.6 µM. P25929. actives 1% (n = 200,000);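 active means inhibition above the campaign mean inhibition of all tested compounds plus 3 SD, cut at about 20% in these data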
Target sequence (P25929 whole entry, looked up): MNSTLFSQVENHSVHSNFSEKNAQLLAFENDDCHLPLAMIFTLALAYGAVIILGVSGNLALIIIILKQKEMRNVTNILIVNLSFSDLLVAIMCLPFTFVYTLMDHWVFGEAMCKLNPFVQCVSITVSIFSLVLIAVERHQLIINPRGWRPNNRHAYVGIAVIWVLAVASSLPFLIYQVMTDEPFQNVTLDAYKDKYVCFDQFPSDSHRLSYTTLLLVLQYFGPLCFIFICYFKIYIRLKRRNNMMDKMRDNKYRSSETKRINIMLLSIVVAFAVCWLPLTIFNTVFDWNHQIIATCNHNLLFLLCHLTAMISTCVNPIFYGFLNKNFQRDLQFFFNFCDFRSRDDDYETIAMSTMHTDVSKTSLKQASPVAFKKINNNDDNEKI
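Material: HEK293 Y1/CNG channel cell line | Also added: NPY (25 nM), isoproterenol (1 µM), Ro 20-1724 (25 µM) | Compound: One concentration, 3.6 µM, in 0.4% DMSO | Schedule: 3 h dye uptake, 1 h room-temperature compound, 45 min post-isoproterenol | Signal: Membrane-potential fluorescent dye readout | Read-out: % inhibition of NPY effect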
NPY2 pot ag = potentiates or activates human NPY-Y2 receptor. actives 0.45% (n = 220,000). activation, % at 3.6 µM. cells expressing NPY-Y2, potentiator/agonist read-out. P49146; in the data active means activation above about 27%;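 further: cells stimulated with NPY near EC25 plus isoproterenol at EC100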
NPY-Y1 PAM-ag = human NPY-Y1 potentiation or agonism, primary screen. P25929. NPY-Y1 expressing cells, potentiator/agonist activation. activation, % at 3.6 µM. actives 0.37% (n = 220,000). AID 1304; in the data active means activation above about 33%, passing the limit was not always enough;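 further: cells stimulated with NPY at EC10 then isoproterenol at EC100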
NPY-Y2 antag = NPY-Y2 (human) receptor antagonism. NPY-Y2 expressing cells, antagonist mode. inhibition, % at 2.7 µM. actives 0.99% (n = 140,000). AID 793; in the data active means inhibition above about 17%
Large screens that a line does not name were inactive.

O=[N+]([O-])c1ccc(-c2nc(-c3cccs3)c(-c3cccs3)[nH]2)cc1	NPY2 pot ag 45, NPY-Y1 PAM-ag 44
CCOC(=O)c1cnc2ccc(OCC)cc2c1NCc1ccccc1	NPY-Y1 antag 69.7, NPY-Y2 antag 65.7
C/C(N)=C(/C#N)C(=O)CSc1ncnc2ccccc12	NPY2 pot ag 98, NPY-Y1 PAM-ag 94
Cc1noc(C)c1S(=O)(=O)N(CCc1ccccc1)Cc1ccccc1	NPY-Y1 antag 24.3, NPY-Y2 antag 20.2
CC(C)(C)c1ccc(-n2nc(C#N)c(Cl)cc2=O)cc1	NPY2 pot ag 61.1, NPY-Y1 PAM-ag 67.3 (no result: NPY-Y2 antag)
COc1ccc(-c2csc3nc(C)nc(N4CCN(c5ccc(C(C)=O)cc5)CC4)c23)cc1OC	none (no result: NPY-Y2 antag)
Cc1nc(=S)c2c([nH]1)-c1ccccc1CC21CCCCC1	none (no result: NPY-Y1 antag, NPY-Y2 antag)
Cc1noc(C)c1C(=O)OCC(=O)Nc1cc(Cl)ccc1Oc1ccccc1	NPY-Y1 antag 23, NPY-Y2 antag 22
Cc1ccc(Cl)cc1N1CCN(CC(=O)Nc2ccc(CN3CCCCC3)cc2)CC1	NPY-Y1 antag 36
CC1CCCc2sc3nc(NCc4ccco4)n4ncnc4c3c21 (stereo unspecified)	NPY-Y1 antag 39.1, NPY-Y2 antag 27.6
NS(=O)(=O)c1cccc(NC(=O)c2cccnc2Oc2ccccc2)c1	none (no result: NPY-Y1 antag, NPY-Y2 antag)
COc1cccc2sc(Nc3nc(-c4ccncc4)cs3)nc12	NPY2 pot ag 35.2, NPY-Y1 PAM-ag 40.4 (no result: NPY-Y2 antag)
O=C(NN1CCOCC1)c1ccc(Cl)s1	none (no result: NPY-Y2 antag)
Cc1ccc(S(=O)(=O)N2CCN(CCO)CC2)cc1-c1nnc2c3ccccc3c(C)nn12	NPY-Y2 antag 57
COC(=O)COc1ccc(/C=N/NC(=O)c2ccc(N(Cc3ccccc3)S(C)(=O)=O)cc2)cc1	NPY2 pot ag 31, NPY-Y1 PAM-ag 61
CN(C)c1ccc(-c2nn3c(-c4ccc(Cl)cc4)nnc3s2)cc1	none
CCOc1ccccc1C1C(C#N)=C(N)Oc2cc(N)ccc21 (stereo unspecified)	NPY2 pot ag 49, NPY-Y1 PAM-ag 113
CCOC(=O)/C(C)=N/Nc1nc(-c2ccc(NC(C)=O)cc2)cs1	none (no result: NPY-Y1 antag, NPY-Y2 antag)
Cc1ccc2oc(=O)c3cc(C(=O)NCc4ccco4)sc3c2c1	NPY-Y1 antag 22, NPY-Y2 antag 45
CCOc1ccccc1C(=O)Nc1ccsc1C(=O)OC	NPY-Y1 antag 21, NPY-Y2 antag 20
O=S(=O)(c1ccc(Cl)nc1)N1CCN(c2ncccn2)CC1	none (no result: NPY-Y1 antag, NPY-Y2 antag)
CC1CN(c2oc(COc3ccc(Cl)cc3Cl)nc2C#N)CC(C)O1 (stereo unspecified)	NPY-Y1 antag 29, NPY-Y2 antag 23
CCN(Cc1ccccc1)C(c1ccccn1)c1nnnn1C(C)(C)CC (stereo unspecified)	NPY-Y1 antag 23, NPY-Y2 antag 26
O=C(COc1ccccc1)N1CCc2ccccc21	none
N=c1c2c(-c3ccccc3)c(-c3ccccc3)n(Cc3ccco3)c2ncn1CCN1CCOCC1	NPY-Y1 antag 42, NPY-Y2 antag 43
Cn1c(=O)c2c(nc(NCCCN3CCOCC3)n2Cc2ccc(Cl)c(Cl)c2)n(C)c1=O	NPY-Y1 antag 20, NPY-Y2 antag 23
Cc1cc(C)c2nc(N3CCN(C)CC3)c(C#N)cc2c1	NPY-Y1 antag 52, NPY-Y2 antag 26
O=S(=O)(Nc1ccc(N=Nc2ccccc2)cc1)c1ccccc1	none
FC(F)(F)COc1nc(N2CCOCC2)nc(N(c2ccccc2)c2ccccc2)n1	NPY-Y1 antag 21, NPY-Y2 antag 20
CC(NC(=O)Cn1ncc(Cl)c(Cl)c1=O)C12CC3CC(CC(C3)C1)C2 (stereo unspecified)	NPY2 pot ag 72.0, NPY-Y1 PAM-ag 81.8
COc1cccc(C2c3c(oc4ccccc4c3=O)C(=O)N2CCCN(C)C)c1OC (stereo unspecified)	none
NC(=O)c1cccn1Cc1cccc(Cl)c1	NPY2 pot ag 33.1, NPY-Y1 PAM-ag 94.9
Cc1ccccc1NC(=O)c1ccccc1NC(=O)Cc1cccc2ccccc12	none
CCC(=O)N(Cc1ccco1)c1nc(-c2ccccc2)cs1	none
O=C(NCc1cccs1)C1CCCN1C(=O)Nc1ccccc1 (stereo unspecified)	NPY2 pot ag 102.0, NPY-Y1 PAM-ag 110.5
Cc1cc(Br)ccc1OCCCCN1CCCCC1	none (no result: NPY-Y2 antag)
CC(=O)Oc1ccc2c(=O)c(Oc3ccccc3)coc2c1OC(C)=O	none
CC(C1CC2CCC1C2)n1c(-c2ccco2)n[nH]c1=S (stereo unspecified)	none (no result: NPY-Y2 antag)
CC(C(=O)Nc1ccc(OCc2ccccc2)cc1)N1CCCC1 (stereo unspecified)	none (no result: NPY-Y2 antag)
CCSc1nnc(NC(=O)NC(C)(C(F)(F)F)C(F)(F)F)s1	none

Screening results from PubChem.
